Screens as filed in PubChem BioAssay.
Rows were chosen to be rich in hits. Some 2.4% of all compounds tested hit in one or more screens of this group.
HKDC1 inhibitor: inhibitors of human hexokinase HKDC1; Q2TB90; recombinant HKDC1, G6PDH/diaphorase resazurin coupled fluorescence; inhibition, % at 20 µM; 340,000 compounds, 0.16% hits; AID 493160;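 active means inhibition above about 35% when tested at 20 µM, limit read from the data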;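 further: plate controls were DMSO wells with enzyme for no effect and DMSO wells lacking enzyme for full effect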
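Material: recombinant HKDC1 hexokinase; Amount: HKDC1 at 5 µg/mL; Medium: Tris pH 8.0 buffer with MgCl2, Tween-20, BSA, BME; Schedule: 90 min reaction incubation at room temperature, dark; Technique: coupled resazurin fluorescence, excitation 525 nm, emission 613 nm.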
PfM18AAP inh: blocks P. falciparum M18 aspartyl aminopeptidase; 290,000 compounds, 1.2% hits; inhibition, % at 7.35 µM; recombinant PfM18AAP, H-Glu-NHMec fluorogenic cleavage;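 active means inhibition above the campaign mean inhibition over all tested compounds plus 3 SD, cut at about 28% in these data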;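 further: 0% = plate median of test compound wells and 100% = 2 mM ZnCl2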
APOBEC3G inh: blocks human APOBEC3G single-stranded DNA deamination | 330,000 compounds, 0.28% hits | recombinant A3G, ssDNA deamination FAM/TAMRA fluorescence | AID 493012 | Q9HC16 | inhibition, % at 20 µM;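 active means inhibition of at least 40% at 20 µM, with no more than 30% in the related APOBEC3A deaminase screen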;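 further: plate controls were DMSO wells with A3G for no effect and wells lacking A3G enzyme for full effect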
Target sequence (Q9HC16 whole entry, looked up): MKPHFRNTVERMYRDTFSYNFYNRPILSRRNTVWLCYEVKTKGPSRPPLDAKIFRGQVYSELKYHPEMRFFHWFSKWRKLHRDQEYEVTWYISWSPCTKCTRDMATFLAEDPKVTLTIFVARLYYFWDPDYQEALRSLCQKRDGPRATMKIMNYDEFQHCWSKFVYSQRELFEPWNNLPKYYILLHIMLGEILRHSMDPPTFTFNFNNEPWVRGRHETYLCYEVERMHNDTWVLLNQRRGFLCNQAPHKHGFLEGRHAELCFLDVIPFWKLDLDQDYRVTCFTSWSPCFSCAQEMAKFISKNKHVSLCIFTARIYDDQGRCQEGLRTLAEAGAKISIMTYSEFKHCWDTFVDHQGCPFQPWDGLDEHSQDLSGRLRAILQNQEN
APOBEC3A inh: inhibitors of human APOBEC3A DNA deaminase | 330,000 compounds, 0.41% hits | P31941 | recombinant A3A, FAM/TAMRA ssDNA deamination fluorescence | inhibition, % at 20 µM;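 active means at least 40% inhibition at 20 µM here, with at most 30% in a related deaminase screen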;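 further: plate controls were A3A with DMSO for no effect and wells lacking A3A enzyme for full effect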
PfG6PD inh: PfG6PD (Plasmodium falciparum) enzyme inhibition | 350,000 compounds, 0.78% hits | inhibition, % at 20 µM | PfGluPho enzyme, NADPH resazurin-diaphorase fluorescence;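 active means inhibition reaching at least a set limit at 20 µM in the primary screen, cut at about 59% in these data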;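 further: 0% = DMSO wells with substrate and 100% = DMSO wells lacking glucose-6-phosphate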
UBC9 SUMO inh: SUMOylation inhibition; P63279; HTRF SUMOylation assay, SAE1/SAE2 + UBC9, in vitro; inhibition, % at 35 µM; 290,000 compounds, 0.36% hits; in the data active means inhibition above about 50%, passing the limit was not always enough
Target sequence (P63279 whole entry, looked up): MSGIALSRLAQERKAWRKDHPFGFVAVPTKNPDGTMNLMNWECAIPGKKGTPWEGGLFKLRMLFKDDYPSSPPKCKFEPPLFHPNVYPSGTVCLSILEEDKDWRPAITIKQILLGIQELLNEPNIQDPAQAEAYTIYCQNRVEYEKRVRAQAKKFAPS
APOBEC3G confirm: confirmation of human APOBEC3G DNA deaminase inhibitors; shares compounds with APOBEC3G inh; inhibition, % at 20 µM; 890 compounds, 72% hits; recombinant A3G ssDNA deaminase, UDG/FAM-TAMRA fluorescence;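 active means inhibition reaching a set limit in any replicate at 20 µM, the limit being 80% of the first screen's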
UDG ctr A3G: E. coli UDG inhibition in APOBEC3G counter-screen; shares compounds with APOBEC3G inh; UDG counterscreen, FAM/TAMRA oligo fluorescence; inhibition, % at 20 µM; 710 tested, under 10 active;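 active means compounds giving 40% or more inhibition at 20 µM in any one of the three replicates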;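 further: plate controls were DMSO wells with UDG and oligo for no effect and DMSO wells lacking both for full effect; inhibitors lower the FAM signal released by uracil excision and alkaline cleavage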
HKDC1 act conf: confirmation of human HKDC1 activators; shares compounds with HKDC1 inhibitor; inhibition, % at 20 µM; 740 compounds, 14% hits; recombinant HKDC1, G6PDH/diaphorase resazurin fluorescence; active compounds read low;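 active means inhibition at or below a set negative limit, negative inhibition meaning the enzyme was activated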
PfG6PD confirm: PfG6PD inhibition, single-dose confirmed; 2,400 compounds, 34% hits; shares compounds with PfG6PD inh; inhibition, % at 20 µM; AID 504753; recombinant PfGluPho, NADPH-diaphorase-resazurin fluorescence;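 active means inhibition of at least 50% at 20 µM in any single replicate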;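 further: 0% = DMSO with substrate and 100% = DMSO lacking glucose-6-phosphate substrate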
Diaph ctr 10uM: diaphorase inhibition or oxidation at 10 uM NADPH | 820 compounds, 39% hits | inhibition, % at 20 µM | shares compounds with PfG6PD inh | diaphorase-coupled resazurin reduction, fluorescence, NADPH 10 uM;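 active means average inhibition reaching 50% or more with the compound at 20 µM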;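 further: resorufin red fluorescence formed as diaphorase reduces resazurin using NADPH; 0% = DMSO with enzyme and 100% = DMSO without enzyme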
Diaph ctr 30uM: inhibits diaphorase or oxidizes, flagging false PfG6PD hits; 820 compounds, 29% hits; inhibition, % at 20 µM; shares compounds with PfG6PD inh; Diaphorase/resazurin coupled assay, resorufin fluorescence, 30 uM NADPH;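 active means inhibition averaging 50% or more, tested at 20 µM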;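 further: 0% = DMSO with enzyme and 100% = DMSO wells lacking diaphorase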
The depositor's hits bear a star; x = no result shown.

SMILES	HKDC1 inhibitor	PfM18AAP inh	APOBEC3G inh	APOBEC3A inh	PfG6PD inh	UBC9 SUMO inh	APOBEC3G confirm	UDG ctr A3G	PfG6PD confirm	others
Cc1cc(Cl)ccc1N=c1ssnc1Cl	-37	7	61*	2	79*	-25	62*	-4	29
S=C(c1ccc(-c2ccccc2Cl)o1)N1CCOCC1	-7	4	61*	-2	62*	15	55*	-7	42
CC(=O)NNC(=S)Nc1cc(S(=O)(=O)N(C)C)ccc1C	9	14	-10	-4	-12	-3	x	x	x
Cc1c(O)c(CN(C)C)cc2c1oc(=O)c1ccccc12	-2	1	-5	0	15	6	x	x	x
Cc1ccccc1NS(=O)(=O)c1cccc2nonc12	4	-1	-1	6	-30	3	x	x	x
Cc1ccc(S(=O)(=O)/N=C2\C=C(NS(=O)(=O)c3ccccc3)C(=O)c3ccccc32)cc1	29	x	x	x	14	x	x	x	x
O=C(NC1CCCCCC1)C(=S)N1CCOCC1	-13	16	54*	5	59*	6	44*	1	24
COCCC1CCCCN1C(=O)c1cccc(OC2CCN(C3CCCC3)CC2)c1 (stereo unspecified)	-5	1	-5	1	-7	-4	x	x	x
CCOc1ccc(C(=S)NC2CCCCC2)cc1OC	-6	24	58*	-2	62*	18	50*	4	14
CCOC(=O)N1CCN(C(=O)c2ccc3c(c2)sc2nc(-c4ccc(OC)cc4)cn23)CC1	-10	9	3	1	13	6	x	x	x
CCC(C)(C)c1nnc(NC(=O)C2CCN(C(=O)c3ccco3)CC2)s1	-26	28	67*	3	79*	-5	80*	-2	61*	Diaph ctr 10uM=-37;Diaph ctr 30uM=-15
CCC(C)(C)n1nnnc1C(c1ccc2ncccc2c1)N1CCN(c2ccc(O)cc2)CC1 (stereo unspecified)	8	31*	41*	2	46	4	5	x	35
CNC(=O)/C(C#N)=C\c1ccc(CNS(=O)(=O)c2ccccc2)o1	-9	-1	1	5	3	-4	x	x	x
C=CCn1c(SCc2nc3cc(C(=O)OC)ccc3c(=O)[nH]2)nc2sc(CC)cc2c1=O	-1	-6	-5	0	-7	-10	x	x	x
CC1CCN(C(=S)c2ccccc2O)CC1	2	-51	49*	3	64*	18	42*	2	17
O=C(CSC(=O)c1ccccc1)Nc1ccccc1F	-10	x	41*	1	63*	x	37*	-3	13
O=C(COC(=O)c1cc(NS(=O)(=O)c2cccs2)ccc1O)Nc1ccc(F)c(F)c1F	2	0	-7	-8	-7	23	x	x	x
COC(=O)c1c(-c2ccc(C(C)(C)C)cc2)csc1NC(=O)C1C2CCC(O2)C1C(=O)O (stereo unspecified)	-17	28*	58*	0	70*	24	24*	-4	31
c1ccc(SSc2ccccn2)nc1	-2	x	64*	-4	68*	x	88*	-4	58*	Diaph ctr 10uM=-24;Diaph ctr 30uM=-27
Cc1cc(C)n(CCC(=O)N/N=C/c2ccc(O)cc2O)n1	-42	4	-7	-4	-18	-4	x	x	x	HKDC1 act conf=-36
N#CC1=C2SCC(O)(c3ccccc3)N2C(=O)CC1c1cccs1 (stereo unspecified)	-4	20	x	x	-8	-9	x	x	x
S=c1[nH]nc(Nc2cccc(Cl)c2)s1	-6	3	23	-1	-9	6	x	x	x
CN(C(=O)c1cccc(C(=O)N(C)c2ccccc2)c1)c1ccccc1	-3	5	-7	-7	-8	9	x	x	x
Cc1ccc(C)c(-n2sc3ccc(F)cc3c2=O)c1	4	x	56*	0	115*	x	61*	-3	107*	Diaph ctr 10uM=-25;Diaph ctr 30uM=-27
Cc1cc(-c2csc(N)n2)c(C)n1C	-2	14	44*	7	64*	27	17*	-3	-7
SMILES	HKDC1 inhibitor	PfM18AAP inh	APOBEC3G inh	APOBEC3A inh	PfG6PD inh	UBC9 SUMO inh	APOBEC3G confirm	UDG ctr A3G	PfG6PD confirm	others
CC(=O)c1ccc(OCCCC(=O)NC2CCCCC2C)cc1 (stereo unspecified)	-2	0	-6	-2	-8	3	x	x	x
COC(=O)c1[nH]c2ccc(C)cc2c1NC(=O)CCN1CCN(C2CCCCC2)CC1	x	2	-2	-1	x	22	x	x	x
C=CCOc1ccccc1/C=N/NC(=O)Cc1ccc(C)cc1	4	2	-3	-1	3	2	x	x	x
CCCOC(=O)c1c(NC(=O)C2CCCO2)sc(C(=O)OC)c1C (stereo unspecified)	-7	39*	41*	-2	59*	-12	48*	-1	21
COc1ccccc1NS(=O)(=O)c1cc(NC(=O)c2ccc(Cl)nc2)ccc1N1CCCC1	-4	x	66*	2	72*	x	68*	-4	50*	Diaph ctr 10uM=-3;Diaph ctr 30uM=-1
O=C(NOCc1ccccc1)c1ccc([N+](=O)[O-])cc1	4	x	-9	0	-5	x	x	x	x
COC(=O)c1ccc2c(c1)C(C)(C)C(/C=C/c1ccc(O)cc1)=[N+]2C	34	-2	17	24	22	10	x	x	x
O=C(Nc1ccc(N2CCOCC2)c(S(=O)(=O)Nc2ccc(Cl)cc2)c1)c1cnccn1	-7	10	46*	0	73*	11	60*	-3	18
Cc1ccc(SSc2cc(C)ccc2N)c(N)c1	-44	x	79*	2	64*	x	86*	x	42	HKDC1 act conf=-21
CCC(CN(C)C)Oc1cc(NCc2ccccc2)c2ncn(C(C)C)c2c1 (stereo unspecified)	21	x	13	-4	58	x	x	x	x
